Experimental data reported in ChEMBL document CHEMBL1121663, “(Acylaryloxy)acetic acid diuretics. 3. 2,3-Dihydro-5-acyl-2-benzofurancarboxylic acids, a new class of uricosuric diuretics” (1981).
Values joined by “and” are separate entries in the source; they are usually repeats but may differ in a detail not shown here. Equal values may be shown once.

Experiments:
Canis familiaris [1] = assay: Diuretic activity in dogs following 5 mg/kg oral administration.
Canis familiaris [2] = assay: Compound was tested for diuretic activity in dogs at 5 mg/kg dose after oral administration measured as microequivalent of K+/minute; type: functional, Canis lupus familiaris, Urine
In short: (§1)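 Oral dog test: water loading (250 mL po, then 500 mL 1 h later). One hour later bladders were emptied by catheter and compound or placebo given in gelatin capsules. Dogs were kept in metabolism cages. Voided urine plus catheterized bladder urine was pooled at 5 h, and Na+, K+ and Cl- were measured by standard methods. Geometric means are reported.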

Canis familiaris [3] = assay: Compound was tested for diuretic activity in dogs at 5 mg/kg dose after oral administration measured as microequivalent of Na+/minute
Rattus norvegicus [4] = assay: Natriuretic activity in rats at 3 mg/kg of dosage; mequiv of Na; type: functional
In short: (§2)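 Rats housed three per metabolism cage received placebo vehicle or compound as a suspension in a final volume of 5.0 mL orally, with placebo groups run concurrently. Urine was collected over 0–5 h and analysed for Na+, K+ and Cl− by standard methods. Values are mequiv per cage, given as geometric means of three cages per dose level.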

Canis familiaris [5] = assay: Compound was tested for diuretic activity in dogs at 5 mg/kg dose after oral administration measured as microequivalent of Cl-/minute; type: functional, Canis lupus familiaris, Urine
In short: as §1

Rattus norvegicus [6] = assay: Natriuretic activity in rats at 27 mg/kg of dosage; mequiv of Na; type: functional
In short: as §2

Canis familiaris [7] = assay: Compound was tested for diuretic activity in dogs at 5 mg/kg dose after intravenous administration activity is measured as microequivalent of Cl-/minute (Control/Drug treated); type: functional, Canis lupus familiaris, Urine; settings: in the assay text read “oral” for “intravenous”
Canis familiaris [8] = assay: Compound was tested for diuretic activity in dogs at 5 mg/kg dose after intravenous administration measured as microequivalent of K+/minute (Control/Drug treated); type: functional, Canis lupus familiaris, Urine; settings: in the assay text read “oral” for “intravenous”
Canis familiaris [9] = assay: Compound was tested for diuretic activity in dogs at 5 mg/kg dose after oral administration measured as microequivalent of Na+/minute; type: functional, Canis lupus familiaris, Urine
In short: as §1

Rattus norvegicus [10] = assay: Natriuretic activity in rats at 81 mg/kg of dosage; mequiv of Na; type: functional
In short: as §2

Rattus norvegicus [11] = assay: Natriuretic activity in rats at 9 mg/kg of dosage; mequiv of Na; type: functional
In short: as §2

[12] = Compound was tested for natriuretic activity in chimpanzee at 5 mg/kg dose activity is measured as ratio of clearance of urate / […]; Curate/Cinulin; type: functional
In short: (§3)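 Inulin iv gave GFR; urate and inulin clearances and Na+, K+, Cl- excretion were measured by AutoAnalyzer. Controls were three 20-min periods; compound was given orally in aqueous solution via nasal catheter. Response was the mean of eight 15-20 min periods, reported as treatment minus control from single experiments.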

Canis familiaris [13] = assay: Compound was tested for diuretic activity in dogs at 5 mg/kg dose after intravenous administration measured as microequivalent of Cl-/minute; 5/102 (Control/Drug treated); type: functional, Canis lupus familiaris, Urine
In short: (§4)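 Intravenous dog clearance study. A priming iv injection of 1.5 mL/kg isoosmotic pH 7.4 phosphate buffer (20 mg PO4/kg) was given first. This was followed by infusion of 3 mL/min pH 7.4 buffer containing 4% mannitol (6.9 mg PO4/min) throughout the experiment. Urinary Na+, K+ and Cl- were measured by standard methods. Each value is the mean of the two highest consecutive 15-min collections.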

Canis familiaris [14] = assay: Compound was tested for diuretic activity in dogs at 5 mg/kg dose after intravenous administration measured as microequivalent of K+/minute; 6/36 (Control/Drug treated); type: functional, Canis lupus familiaris, Urine
In short: as §4

Pan troglodytes [15] = assay: Compound was tested for natriuretic activity in chimpanzee at 5 mg/kg dose activity is measured as microequivalent of Na+/minute; muequiv of Na+/min; type: functional
In short: as §3

Canis familiaris [16] = assay: Compound was tested for diuretic activity in dogs at 5 mg/kg dose after intravenous administration measured as microequivalent of Na+/minute; 20/108 (Control/Drug treated); type: functional, Canis lupus familiaris, Urine
Canis familiaris [17] = assay: Compound was tested for diuretic activity in dogs at 5 mg/kg dose after intravenous administration measured as microequivalent of K+/minute; 6/18 (Control/Drug treated); type: functional, Canis lupus familiaris, Urine
In short: as §4

Canis familiaris [18] = assay: Compound was tested for diuretic activity in dogs at 5 mg/kg dose after intravenous administration measured as microequivalent of Na+/minute; 52/264 (Control/Drug treated); type: functional, Canis lupus familiaris, Urine
Canis familiaris [19] = assay: Compound was tested for diuretic activity in dogs at 5 mg/kg dose after intravenous administration measured as microequivalent of Cl-/minute; 16/271 (Control/Drug treated); type: functional, Canis lupus familiaris, Urine
In short: as §4

Canis familiaris [20] = assay: Compound was tested for diuretic activity in dogs at 5 mg/kg dose after intravenous administration measured as microequivalent of K+/minute; 15/33 (Control/Drug treated); type: functional, Canis lupus familiaris, Urine
In short: as §4

Canis familiaris [21] = assay: Compound was tested for diuretic activity in dogs at 5 mg/kg dose after intravenous administration measured as microequivalent of Cl-/minute; 5/156 (Control/Drug treated); type: functional, Canis lupus familiaris, Urine
In short: as §4

Canis familiaris [22] = assay: Compound was tested for diuretic activity in dogs at 5 mg/kg dose after intravenous administration measured as microequivalent of Na+/minute; 12/166 (Control/Drug treated); type: functional, Canis lupus familiaris, Urine
Canis familiaris [23] = assay: Compound was tested for diuretic activity in dogs at 5 mg/kg dose after oral administration, activity is expressed as urine volume
Canis familiaris [24] = assay: Compound was tested for diuretic activity in dogs at 5 mg/kg dose after intravenous administration measured as microequivalent of Cl-/minute (Control/Drug treated); type: functional, Canis lupus familiaris, Urine; settings: in the assay text read “oral” for “intravenous”
Canis familiaris [25] = assay: Compound was tested for diuretic activity in dogs at 5 mg/kg dose after intravenous administration, activity is expressed as urine volume; 0.6/1.3; type: functional, Canis lupus familiaris
Canis familiaris [26] = assay: Diuretic activity in dogs following 5 mg/kg i.v. administration.; type: functional, Canis lupus familiaris, Urine; settings: route intravenous
Canis familiaris [27] = assay: Compound was tested for diuretic activity in dogs at 5 mg/kg dose after intravenous administration measured as microequivalent of Cl-/minute; 12/586 (Control/Drug treated); type: functional, Canis lupus familiaris, Urine
In short: as §4

Pan troglodytes [28] = assay: Compound was tested for natriuretic activity in chimpanzee at 5 mg/kg dose activity is measured as microequivalent of Na+/m; muequiv of Na+/minute; type: functional
In short: as §3

Canis familiaris [29] = assay: Compound was tested for diuretic activity in dogs at 5 mg/kg dose after intravenous administration measured as microequivalent of K+/minute; 4/54 (Control/Drug treated); type: functional, Canis lupus familiaris, Urine
In short: as §4

Canis familiaris [30] = assay: Compound was tested for diuretic activity in dogs at 5 mg/kg dose after intravenous administration, activity is expressed as urine volume; 1/6; type: functional, Canis lupus familiaris
Canis familiaris [31] = assay: Compound was tested for diuretic activity in dogs at 5 mg/kg dose after intravenous administration measured as microequivalent of K+/minute; 6/37 (Control/Drug treated); type: functional, Canis lupus familiaris, Urine
In short: as §4

Canis familiaris [32] = assay: Compound was tested for diuretic activity in dogs at 5 mg/kg dose after intravenous administration measured as microequivalent of Na+/minute; 5/95 (Control/Drug treated); type: functional, Canis lupus familiaris, Urine
Canis familiaris [33] = assay: Compound was tested for diuretic activity in dogs at 5 mg/kg dose after intravenous administration measured as microequivalent of Cl-/minute; 4/72 (Control/Drug treated); type: functional, Canis lupus familiaris, Urine
In short: as §4

Canis familiaris [34] = assay: Compound was tested for diuretic activity in dogs at 5 mg/kg dose after intravenous administration, activity is expressed as urine volume; 1/2; type: functional, Canis lupus familiaris
Rattus norvegicus [35] = assay: Compound was tested for natriuretic activity in rats at 3 mg/kg of dosage; mequiv of Na+ x 100/cage; type: functional
In short: as §2

Canis familiaris [36] = assay: Compound was tested for diuretic activity in dogs at 5 mg/kg dose after intravenous administration measured as microequivalent of Cl-/minute; 6/70 (Control/Drug treated); type: functional, Canis lupus familiaris, Urine
In short: as §4

Canis familiaris [37] = assay: Compound was tested for diuretic activity in dogs at 5 mg/kg dose after intravenous administration measured as microequivalent of K+/minute; 10/18 (Control/Drug treated); type: functional, Canis lupus familiaris, Urine
In short: as §4

Canis familiaris [38] = assay: Compound was tested for diuretic activity in dogs at 5 mg/kg dose after intravenous administration measured as microequivalent of Na+/minute; 13/565 (Control/Drug treated); type: functional, Canis lupus familiaris, Urine
Canis familiaris [39] = assay: Compound was tested for diuretic activity in dogs at 5 mg/kg dose after intravenous administration measured as microequivalent of K+/minute; 9/46 (Control/Drug treated); type: functional, Canis lupus familiaris, Urine
In short: as §4

Canis familiaris [40] = assay: Compound was tested for diuretic activity in dogs at 5 mg/kg dose after intravenous administration measured as microequivalent of Cl-/minute; 2/612 (Control/Drug treated); type: functional, Canis lupus familiaris, Urine
In short: as §4

Rattus norvegicus [41] = assay: Compound was tested for natriuretic activity in rats at 27 mg/kg of dosage; type: functional
In short: as §2

Canis familiaris [42] = assay: Compound was tested for diuretic activity in dogs at 5 mg/kg dose after intravenous administration, activity is expressed as urine volume; 0.6/6; type: functional, Canis lupus familiaris

Row | Structure (SMILES) | Urine volume (Canis familiaris [1]) | Oral activity (Canis familiaris [2]) | Oral activity (Rattus norvegicus [4]) | Oral activity (Canis familiaris [5]) | Oral activity (Rattus norvegicus [6]) | Oral activity (Canis familiaris [9]) | Oral activity (Rattus norvegicus [10]) | Oral activity (Rattus norvegicus [11]) | Ratio [12] | Oral activity (Pan troglodytes [15]) | further results
1 | CCOC(=O)C1Cc2cc(C(=O)c3cccs3)c(Cl)c(Cl)c2O1 (stereo not given) | 166 mL | 1.6 | 76 | 8.7 | 128 | 7.7 | 167 | 87 |  |  | Oral activity (Canis familiaris [3]): 7.7; Oral activity (Canis familiaris [7]): 8.7; Oral activity (Canis familiaris [8]): 1.6
2 | O=C(Cc1ccccc1)c1cc2c(c(Cl)c1Cl)OC(C(=O)O)C2 (stereo not given) |  |  | 25 |  | 126 |  | 173 | 80 | 0.315 | 513 | Cl- excretion (Canis familiaris [13]): 102 µequiv/min; K+ excretion (Canis familiaris [14]): 36 µequiv/min; Na+ excretion (Canis familiaris [16]): 108 µequiv/min
3 | O=C(O)C1Cc2cc(S(=O)(=O)c3cccs3)c(Cl)c(Cl)c2O1 (stereo not given) | 246 mL | 1.4 | 10 | 9.1 | 44 | 7.6 | 65 | 19 |  |  | K+ excretion (Canis familiaris [17]): 18 µequiv/min; Na+ excretion (Canis familiaris [18]): 264 µequiv/min; Cl- excretion (Canis familiaris [19]): 271 µequiv/min
4 | NS(=O)(=O)c1cc2c(cc1Cl)NCNS2(=O)=O [HYDROCHLOROTHIAZIDE] |  |  |  |  |  |  |  | 112 |  | 144 | K+ excretion (Canis familiaris [20]): 33 µequiv/min; Cl- excretion (Canis familiaris [21]): 156 µequiv/min; Na+ excretion (Canis familiaris [22]): 166 µequiv/min
5 | O=CC1Cc2cc(C(=O)c3cccs3)c(Cl)c(Cl)c2O1 (stereo not given) | 337 mL | 3.1 | 74 | 21.6 | 107 | 16.3 | 144 | 84 |  |  | Oral activity (Canis familiaris [3]): 16.3; Oral activity (Canis familiaris [23]): 337 mL; Oral activity (Canis familiaris [24]): 21.6; Oral activity (Canis familiaris [8]): 3.1
6 | O=C(c1cccs1)c1cc2c(c(Cl)c1Cl)OC(C(=O)O)C2 (stereo not given) |  |  | 175 |  | 257 |  | 310 | 191 | 0.34 | 1360 | Urine volume (Canis familiaris [25]): 0.6 mL/min; Oral activity (Canis familiaris [2]; 5 mg/kg): 4.2 and 5.2; Oral activity (Canis familiaris [5]; 5 mg/kg): 24.6 and 48.5; Oral activity (Canis familiaris [9]; 5 mg/kg): 18.7 and 37.7; Urine volume (Canis familiaris [26]): 432 mL and 541 mL
7 | O=C(O)C1Cc2cc(C(O)c3cccs3)c(Cl)c(Cl)c2O1 (stereo not given) |  |  | 25 |  | 80 |  | 180 | 40 | 0.15 |  | Cl- excretion (Canis familiaris [27]): 586 µequiv/min; Oral activity (Pan troglodytes [28]): 550; K+ excretion (Canis familiaris [29]): 54 µequiv/min; Urine volume (Canis familiaris [30]): 1 mL/min
8 | Cc1c(C(=O)c2cccs2)cc2c(c1C)OC(C(=O)O)C2 (stereo not given) |  |  |  |  | 61 |  | 71 | 68 |  |  | K+ excretion (Canis familiaris [31]): 37 µequiv/min; Na+ excretion (Canis familiaris [32]): 95 µequiv/min; Cl- excretion (Canis familiaris [33]): 72 µequiv/min; Urine volume (Canis familiaris [34]): 1 mL/min; Oral activity (Rattus norvegicus [35]): 29
9 | COc1ccc(C(=O)c2cc3c(c(Cl)c2Cl)OC(C(=O)O)C3)cc1 (stereo not given) | 307 mL | 2.9 | 40 | 17.8 | 129 | 14.4 | 194 | 96 |  |  | Cl- excretion (Canis familiaris [36]): 70 µequiv/min; K+ excretion (Canis familiaris [37]): 18 µequiv/min
10 | O=C(O)C1Cc2cc(Cc3cccs3)c(Cl)c(Cl)c2O1 (stereo not given) | 433 mL | 7.4 | 7 | 40.6 |  | 30.1 | 21 | 19 | 0.185 | 206 | Na+ excretion (Canis familiaris [38]): 565 µequiv/min; K+ excretion (Canis familiaris [39]): 46 µequiv/min; Cl- excretion (Canis familiaris [40]): 612 µequiv/min; Oral activity (Rattus norvegicus [41]): 19; Urine volume (Canis familiaris [42]): 0.6 mL/min
